From ChEMBL document CHEMBL4376862, “Synthesis and evaluation of novel chlorophyll a derivatives as potent photosensitizers for photodynamic therapy” (Eur J Med Chem, 2020)

Experiments:
[1] = Therapeutic index, ratio of TC50 for human A549 cells under dark to IC50 for human A549 cells irradiated with 1 J/cm2 of 650 nanometer laser light; format: toxicity, cell-based; conditions: read-out: TI
Outline: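 A549 cells (F-12K, 10% FBS, 37 °C, 5% CO2) seeded 24 h, then exposed to 0–10 photosensitizer for 24 h. Dark arm: MTT 48 h later. Light arm: 650 nm laser, 1 J/cm2 (25 mW/cm2, 40 s), then MTT. A570 viability relative to control, triplicate. Ratio = dark TC50 / irradiated IC50.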

[2] = Octanol/water partition coefficient, logP of compound by shake flask method; format: physicochemical
Outline: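 Shake-flask method: equilibrium concentrations in octanol and water measured by UV-vis absorbance; log P taken as log of octanol/water concentration ratio (mg/L).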

[3] = Absorption property of compound in DMSO assessed as strong absorption wavelength at 1 x 10^-3 M by UV-spectra analysis; format: physicochemical; conditions: 1000 µM
Outline: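 Stocks 1 mM in DMSO; spectra run over […] range (units as printed), 300–800 nm in 1 nm steps, room temperature, quartz cuvettes, UV-vis spectrophotometer.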

[4] = Emission property of a compound in DMSO assessed as red shift at 5 uM on excitation with light at 410 to 415 nm by 3D fluorescence spectra analysis; format: physicochemical
Outline: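 Stock 1 mM in DMSO, measured at […] (so in the source); excitation scanned 350–640 nm, emission 600–750 nm, 1 nm steps, room temperature, quartz cuvettes; 3D fluorescence matrix spectra recorded.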

[5] = Induction of ROS generation in DMF solution assessed as slope of the photodegradation rate of DPBF at 2 uM followed by irradiation measured every 10 secs by spectrophotometric analysis; format: functional
[6] = Drug uptake in human A549 cells incubated upto 24 hrs by fluorescence spectrophotometer analysis; format: ADME, cell-based; conditions: a549, 24 h
Outline: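 A549 cells (F-12K, 10% FBS, 37 °C, 5% CO2) grown in 24 wells and exposed to photosensitizer for 0.5, 1, 2, 4, 8, 12 or 24 h; cells harvested by digestion, fluorescence read on a spectrophotometer.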

[7] = Dark toxicity in human A549 cells assessed as reduction in cell viability incubated under dark for 24 hrs measured after 48 hrs by MTT assay; format: cell-based; conditions: read-out: TC50
Outline: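 A549 cells seeded at 5×10^4 cells/100 µL per well for 24 h, treated in the dark with […] (so in the source) for 24 h; MTT added 4 h, absorbance 570 nm, 48 h later; viability as OD treated/OD control; triplicate, mean ± SD.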

A549 [8] = experiment: Phototoxicity against human A549 cells assessed as reduction in cell proliferation irradiated with 1 J/cm2 of 650 nanometer laser light preincubated for 24 hrs measured after 48 hrs by MTT assay; format: functional, cell-based; conditions: A549, light or radiation study
Outline: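 A549 cells seeded 5×10^4 cells/100 µL per well, given […] for 24 h, then 650 nm semiconductor laser at 1 J/cm2 (25 mW/cm2, 40 s); MTT 4 h, absorbance 570 nm; viability vs control; triplicate, mean ± SD.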

A549 [9] = experiment: Photodynamic antitumor activity against human A549 cells xenografted in BALB/c nude mouse assessed as decrease in tumor weight at 0.3 mg/kg, iv followed by laser light irradiation at 120 J/cm2 measured after 14 days; format: functional
Outline: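 Male BALB/c nude mice (5–6 weeks, 14–16 g) given 2×10^6 A549 cells s.c. in 0.2 mL PBS; at 6–7 mm tumors randomized into ten groups; drug via tail vein, 650 nm diode laser 120 J/cm2 at 180 mW/cm2 24 h later; caliper volume a×b²/2, followed 14 days.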

[10] = Induction of ROS generation in DMF solution assessed as ROS quantum yield at 2 uM followed by irradiation measured every 10 secs by spectrophotometric analysis; format: functional
Mus musculus [11] = experiment: Phototoxicity in ICR mouse assessed as change in auricles 0.45 mg/kg, iv in presence of 10 mW/cm2 light irradiation for 10 mins upto 7 days measured after 1day of light irradiation by H and E staining based microscopic analysis; format: organism-based; conditions: in vivo
Mus musculus [12] = experiment: Phototoxicity in ICR mouse assessed as ear weight at 0.45 mg/kg, iv followed by 10 mW/cm2 light irradiation for 10 mins at 7 days after drug challenge measured after 1 day of light irradiation (13.2 +/- 1.6 mg); format: organism-based; conditions: in vivo
Mus musculus [13] = experiment: Phototoxicity in ICR mouse assessed as ear weight at 0.45 mg/kg, iv followed by 10 mW/cm2 light irradiation for 10 mins at 5 days after drug challenge measured after 1 day of light irradiation (reference value: 12.9 +/- 1.4 mg); format: organism-based; conditions: in vivo
Mus musculus [14] = experiment: Phototoxicity in ICR mouse assessed as ear weight at 0.45 mg/kg, iv followed by 10 mW/cm2 light irradiation for 10 mins at 3 days after drug challenge measured after 1 day of light irradiation (reference value: 12.8 +/- 1.5 mg); format: organism-based; conditions: in vivo
Mus musculus [15] = experiment: Phototoxicity in ICR mouse assessed as ear weight at 0.45 mg/kg, iv followed by 10 mW/cm2 light irradiation for 10 mins at 1 day after drug challenge measured after 1 day of light irradiation (reference value: 12.6 +/- 1.2 mg); format: organism-based; conditions: in vivo
Mus musculus [16] = experiment: Phototoxicity in ICR mouse assessed as change in exposed neck skin 0.45 mg/kg, iv in presence of 10 mW/cm2 light irradiation for 10 mins upto 7 days measured after 1day of light irradiation by H and E staining based microscopic analysis; format: organism-based; conditions: in vivo
Cavia porcellus [17] = experiment: Phototoxicity in guinea pig assessed as change in left ear weight 4.5 mg/kg, iv followed by 10 mW/cm2 light irradiation for 10 mins measured after 1 day of light irradiation (reference value: 39.2 +/- 1.8 mg); format: organism-based; conditions: in vivo
Cavia porcellus [18] = experiment: Phototoxicity in guinea pig assessed as change in right ear weight 4.5 mg/kg, iv followed by 10 mW/cm2 light irradiation for 10 mins measured after 1 day of light irradiation (reference value: 40.4 +/- 2.4 mg); format: organism-based; conditions: in vivo
Cavia porcellus [19] = experiment: Phototoxicity in guinea pig assessed as change in back skin weight 4.5 mg/kg, iv followed by 10 mW/cm2 light irradiation for 10 mins measured after 1day of light irradiation (reference value: 72.4 +/- 3.1 mg); format: organism-based; conditions: in vivo, 24 h

Row | SMILES | selectivity ratio [1] | logP [2] | Activity [3] | Activity [4] [nm] | K [5] [s⁻¹] | Drug uptake [6] | CC50 at 24 h [7] [nM] | IC50 (A549 [8]) [nM] | Activity (A549 [9]) [g] | Ratio [10] | Activity (Mus musculus [11]) | Activity (Mus musculus [12]) [mg] | Activity (Mus musculus [13]) [mg] | Activity (Mus musculus [14]) [mg] | Activity (Mus musculus [15]) [mg] | Activity (Mus musculus [16]) | Activity (Cavia porcellus [17]) [mg] | Activity (Cavia porcellus [18]) [mg] | Activity (Cavia porcellus [19]) [mg]
1 | CCOC(C)c1c(C)c2cc3nc(c4c5[nH]c(cc6nc(cc1[nH]2)C(C)=C6CC)c(C)c5C(=O)C4)[C@@H](CCC(=O)NCC(=O)CCC(=O)O)[C@@H]3C (some centres undefined) | 4.74 | 2.16 | 660 to 670 nm | 661 to 669 | 0.0161 | Active | 3270 | 690 | 0.0527 | 0.805 | – | – | – | – | – | – | – | – | –
2 | CCCOCCOC(C)c1c(C)c2cc3nc(c4c5[nH]c(cc6nc(cc1[nH]2)C(C)=C6CC)c(C)c5C(=O)C4)[C@@H](CCC(=O)NCC(=O)CCC(=O)O)[C@@H]3C (some centres undefined) | 3.42 | 2.22 | 660 to 670 nm | 661 to 669 | 0.0329 | Active | 4000 | 1170 | 0.1154 | 1.65 | – | – | – | – | – | – | – | – | –
3 | CCC1=C(C)c2cc3[nH]c(cc4nc(c5c6[nH]c(cc1n2)c(C)c6C(=O)C5)[C@@H](CCC(=O)NCC(=O)CCC(=O)O)[C@@H]4C)c(C)c3C(C)OCCOC (some centres undefined) | 7.43 | 1.82 | 660 to 670 nm | 661 to 669 | 0.0162 | Active | 5650 | 760 | 0.2431 | 0.81 | – | – | – | – | – | – | – | – | –
4 | CCC1=C(C)c2cc3[nH]c(cc4nc(c5c6[nH]c(cc1n2)c(C)c6C(=O)C5)[C@@H](CCC(=O)NCC(=O)CCC(=O)O)[C@@H]4C)c(C)c3C(C)OC (some centres undefined) | 4.54 | 1.91 | 660 to 670 nm | 661 to 669 | 0.0195 | Active | 2680 | 590 | 0.1265 | 0.975 | – | – | – | – | – | – | – | – | –
5 | C=Cc1c(C)c2cc3nc(c4c5[nH]c(cc6nc(cc1[nH]2)C(C)=C6CC)c(C)c5C(=O)C4)[C@@H](CCC(=O)O)[C@@H]3C [PYROPHEOPHORBIDE A] | – | 3.77 | Active | 661 to 669 | 0.0081 | – | – | – | – | 0.405 | Non-Toxic | 13.3 | 13.2 | 12.7 | 13.1 | Non-Toxic | 57.2 | 59.2 | 100.3
6 | CCCCCOC(C)c1c(C)c2cc3nc(c4c5[nH]c(cc6nc(cc1[nH]2)C(C)=C6CC)c(C)c5C(=O)C4)[C@@H](CCC(=O)NCC(=O)CCC(=O)O)[C@@H]3C (some centres undefined) | 10.4 | 2.61 | 660 to 670 nm | 661 to 669 | 0.0353 | Active | 1040 | 100 | 0 | 1.76 | – | – | – | – | – | – | – | – | –
7 | CCCOC(C)c1c(C)c2cc3nc(c4c5[nH]c(cc6nc(cc1[nH]2)C(C)=C6CC)c(C)c5C(=O)C4)[C@@H](CCC(=O)NCC(=O)CCC(=O)O)[C@@H]3C (some centres undefined) | 5.32 | 2.34 | 660 to 670 nm | 661 to 669 | 0.018 | Active | 2660 | 500 | 0.0495 | 0.9 | – | – | – | – | – | – | – | – | –
8 | CCCCCCOC(C)c1c(C)c2cc3nc(c4c5[nH]c(cc6nc(cc1[nH]2)C(C)=C6CC)c(C)c5C(=O)C4)[C@@H](CCC(=O)NCC(=O)CCC(=O)O)[C@@H]3C (some centres undefined) | 12.6 | 2.67 | 660 to 670 nm | 661 to 669 | 0.0363 | Active | 1010 | 80 | 0 | 1.81 | – | – | – | – | – | – | – | – | –
